Measured values published in ChEMBL document CHEMBL5120741, “Small molecule-mediated induction of endoplasmic reticulum stress in cancer cells” (RSC Med Chem, 2021).
Calls of active or inactive are those of the source. The calls are words filed in the database; no cut-off is given here.

Key:
[1] = system: HeLa; assay: Cytotoxicity against human HeLa cells assessed as cell viability after 24 hrs by MTT assay; type: functional, cell-based
Summary of the method: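 HeLa cells from NCCS incubated 24 h with compound across a concentration range (single-point screen at 30 μM); viability read by MTT assay; IC50 from dose-response; significance by two-way ANOVA.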

[2] = system: HeLa; assay: Cytotoxicity against human HeLa cells assessed as cell killing at 30 uM after 24 hrs by MTT assay
[3] = system: HeLa; assay: Induction of autophagy in human HeLa cells assessed as increase in LC3B level measured after 24 hrs by confocal microscopic analysis relative to control; type: functional
Summary of the method: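 HeLa cells treated 24 h, fixed in paraformaldehyde, permeabilized with 0.1% Tween-20 buffer, anti-LC3B primary 4 h, Alexa Fluor 488 secondary, DAPI nuclei; confocal imaging, green signal as fold over control.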

[4] = system: HeLa; assay: Induction of ERstress in human HeLa cells assessed as increase in lipid level measured after 24 hrs by Oil-red-O staining analysis; type: functional, cell-based
Summary of the method: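 Lipid content: HeLa cells exposed 24 h, stained with Oil Red O plus DAPI for nuclei, viewed by confocal microscopy against untreated control.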

[5] = Induction of ERstress in human HeLa cells assessed as increase in BiP expression level measured after 24 hrs by Western blot analysis relative to control; type: functional
Summary of the method: (§1)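 HeLa cells treated 24 h, lysed, proteins separated by gel electrophoresis and immunoblotted for BiP, CHOP, IRE1α, PERK or caspase-12; expression given as fold change over untreated control.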

[6] = system: HeLa; assay: Induction of apoptosis in human HeLa cells assessed as increase in late apoptotic cells level measured after 24 hrs in presence of 50 uM of chloroquine by annexin-V-PI staining based flow cytometry (reference value: 0.08%); type: functional
Summary of the method: (§2)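 Apoptosis by flow cytometry: HeLa cells treated 24 h alone or with 50 μM chloroquine, stained with Annexin V-FITC and propidium iodide; early and late apoptotic fractions reported as % cells.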

[7] = system: HeLa; assay: Induction of autophagy in human HeLa cells assessed as increase in LC3-II level measured after 24 hrs by Western blot analysis relative to control; type: functional
Summary of the method: (§3)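 HeLa cells (NCCS) exposed to compound for 24 h, then lysed; cellular proteins resolved by gel electrophoresis and immunoblotted for LC3-I, LC3-II and Beclin. Band levels expressed as fold change versus untreated control cells. The LC3-I/LC3-II ratio is taken from the same blots and also expressed as fold over control.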

[8] = system: HeLa; assay: Induction of autophagy in human HeLa cells assessed as increase in LC3-I/LC3-II ratio level measured after 24 hrs by Western blot analysis relative to control; type: functional; summary of the method: as §3
[9] = Induction of ERstress in human HeLa cells assessed as increase in CHOP expression level measured after 24 hrs by confocal microscopic analysis relative to control; type: functional
Summary of the method: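 After 24 h treatment, HeLa cells probed with anti-CHOP primary antibody (4 h), then Alexa Fluor 594 secondary; nuclei DAPI-stained; confocal imaging, red signal expressed as fold over untreated cells.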

[10] = Induction of ERstress in human HeLa cells assessed as increase in CHOP expression level measured after 24 hrs by Western blot analysis relative to control; type: functional; summary of the method: as §1
[11] = system: HeLa; assay: Induction of autophagy in human HeLa cells assessed as increase in LC3-1 level measured after 24 hrs by Western blot analysis relative to control; type: functional; summary of the method: as §3
[12] = Induction of ERstress in human HeLa cells assessed as increase in IRE1-alpha expression level measured after 24 hrs by Western blot analysis relative to control; type: functional; summary of the method: as §1
[13] = system: HeLa; assay: Induction of apoptosis in human HeLa cells assessed as increase in late apoptotic cells level measured after 24 hrs by annexin-V-PI staining based flow cytometry (reference value: 0.08%); type: functional; summary of the method: as §2
[14] = Induction of ERstress in human HeLa cells assessed as increase in caspase-12 expression level measured after 24 hrs by Western blot analysis relative to control; type: functional; summary of the method: as §1
[15] = system: HeLa; assay: Induction of autophagy in human HeLa cells assessed as increase in beclin level measured after 24 hrs by confocal microscopic analysis relative to control; type: functional
Summary of the method: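 Immunofluorescence: HeLa cells treated 24 h, anti-Beclin primary then Alexa Fluor 594 secondary, DAPI counterstain; confocal microscopy, red signal as fold versus untreated control.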

[16] = system: HeLa; assay: Induction of autophagy in human HeLa cells assessed as increase in beclin level measured after 24 hrs by Western blot analysis relative to control; type: functional
Summary of the method: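 Western blot: HeLa cells treated 24 h, lysed, proteins resolved by gel electrophoresis and probed for Beclin; fold change versus untreated cells.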

[17] = system: HeLa; assay: Induction of apoptosis in human HeLa cells assessed as increase in early apoptotic cells level measured after 24 hrs by annexin-V-PI staining based flow cytometry (reference value: 1.26%); type: functional; summary of the method: as §2
[18] = system: HeLa; assay: Induction of apoptosis in human HeLa cells assessed as increase in early apoptotic cells level measured after 24 hrs in presence of 50 uM of chloroquine by annexin-V-PI staining based flow cytometry (reference value: 1.26%); type: functional; summary of the method: as §2
[19] = Induction of ERstress in human HeLa cells assessed as increase in PERK expression level measured after 24 hrs by Western blot analysis relative to control; type: functional; summary of the method: as §1
[20] = Drug uptake in endoplasmic reticulum of human HeLa cells at 5 uM measured after 3 and 6 hrs by ER-tarcker dye based laser confocal microscopy; type: ADME, subcellular
Summary of the method: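 HeLa cells given 5 μM compound (intrinsically green fluorescent) for 3 h and 6 h, ER counterstained with ER-Tracker Red, imaged by confocal laser scanning microscopy; colocalization quantified as Pearson's and Mander's coefficients.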

Question: Which results are given for O=S(=O)(N/N=C/c1c[nH]c2cc(Br)ccc12)c1ccc(Cl)cc1?
Answer: IC50 [1]: 18 µM; cell killing at 30 µM [2]: > 60%

Question: For COc1ccc(S(=O)(=O)N/N=C/c2c[nH]c3cc(Br)ccc23)cc1, which IC50 [1] is on record?
Answer: 19 µM

Question: And the cell killing at 30 µM [2]?
Answer: > 60%

Question: Which IC50 [1] does the source give for O=S(=O)(N/N=C/c1c[nH]c2cc(Br)ccc12)c1ccc(Br)cc1 here?
Answer: 16 µM

Question: And the Activity [3]?
Answer: Active

Question: And the Activity [4]?
Answer: Active

Question: What about the cell killing at 30 µM [2] of the same compound?
Answer: > 60%

Question: What does the source list for CN(C)c1cccc2c(S(=O)(=O)N/N=C/c3c[nH]c4cc(Br)ccc34)cccc12?
Answer: fold change (FC) [5]: 1.6; IC50 [1]: 9 µM; Activity [6]: 62%; fold change (FC) [7]: 10; fold change (FC) [8]: 3.8; fold change (FC) [9]: 1.7; fold change (FC) [10]: 1.6; fold change (FC) [11]: 2.6; fold change (FC) [12]: 1.8; Activity [13]: 17.8%; fold change (FC) [14]: 1.4; fold change (FC) [15]: 8; fold change (FC) [16]: 2; Activity [17]: 64.6%; Activity [18]: 28.6%; fold change (FC) [19]: 1.6; Drug uptake [20]: Active; fold change (FC) [3]: 5; Activity [4]: Active; cell killing at 30 µM [2]: > 60%
